Experimental data reported in ChEMBL document CHEMBL4251661, “Capsicodendrin from Cinnamosma fragrans Exhibits Antiproliferative and Cytotoxic Activity in Human Leukemia Cells: Modulation by Glutathione” (J Nat Prod, 2018).
Active and inactive are the calls of the source. The calls are words filed in the database; no cut-off is given here.

Experiments:
[1] = tested on: HL-60; experiment: Growth inhibition of human HL60 cells at 0.2 to 0.5 uM after 48 hrs in presence of GSH synthesis inhibitor buthionine sulfoximine by Beckman coulter counting method; format: functional, cell-based
[2] = tested on: HL-60; experiment: Cytotoxicity against human HL60 cells assessed as cell death at 0.2 to 0.5 uM after 48 hrs in presence of GSH synthesis inhibitor buthionine sulfoximine by trypan blue dye exclusion method; format: functional, cell-based
Outline: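 HL-60 cells (RPMI-1640 + 15% FBS, 37 °C, 5% CO2) seeded at 100 000 cells/mL. For line 1, cells were first held 40 h ± BSO 50 μM. They were then exposed to CPCD 0.1–0.5 μM or DMSO for 48 h or 48 and 72 h. Cells were mixed 1:1 with trypan blue and % blue-positive cells counted on a hemocytometer. Mean ± SEM of 3–9 separate-day runs.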

[3] = tested on: HL-60; experiment: Induction of apoptosis in human HL60 cells assessed as change in morphology at 0.2 to 0.5 uM after 48 hrs in presence of GSH synthesis inhibitor buthionine sulfoximine by […]; format: functional, cell-based
Outline: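 HL-60 cells seeded at 100 000 cells/mL; for line 11, first held 40 h ± BSO 50 μM. Exposed to CPCD 0.1–0.5 μM or 0.1% DMSO for 48 h or 48 and 72 h. Washed pellets stained 20 min in the dark at room temperature with Hoechst 33342 (0.013 mg/mL). Fluorescence microscopy; 100–200 cells scored for apoptotic nuclear morphology.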

[4] = tested on: HL-60; experiment: Growth inhibition of human HL60 cells after 72 hrs in presence of GSH synthesis inhibitor buthionine sulfoximine by Beckman coulter counting method; format: functional, cell-based; details: HL-60, 72 h
Outline: (§1)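 HL-60 cells in complete RPMI, preincubated 40 h with or without BSO 50 μM, then seeded at 100 000 cells/mL. Treated with CPCD (0.1, 0.2, 0.5 μM) or DMSO (1%) for 72 h at 37 °C, 5% CO2. Cells counted on a Coulter counter; IC50 taken from growth curves. Mean ± SEM of 3–4 separate-day experiments.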

[5] = tested on: HL-60; experiment: Growth inhibition of human HL60 cells after 72 hrs by Beckman coulter counting method; format: functional, cell-based; details: HL-60, 72 h; outline: as §1
[6] = tested on: K562; experiment: Growth inhibition of human K562 cells after 72 hrs in presence of GSH synthesis inhibitor buthionine sulfoximine by Beckman coulter counting method; format: functional, cell-based; details: K562, 72 h
Outline: (§2)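 K562 cells in DMEM + 10% FBS, preincubated 40 h with or without BSO 50 μM, then seeded at 100 000 cells/mL. Exposed to CPCD or DMSO at 37 °C, 5% CO2; growth assessed after 48 h per figure legend (72 h per methods). Cell number read on a Coulter counter; IC50 calculated from growth curves. Mean ± SEM of 3–4 separate-day runs.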

[7] = tested on: K562; experiment: Growth inhibition of human K562 cells after 72 hrs by Beckman coulter counting method; format: functional, cell-based; details: K562, 72 h; outline: as §2
[8] = Displacement of ThioGlo4 from glutathione measured after 8 hrs by fluorescence assay; details: read-out: Kd(app)
Outline: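 GSH (5 μM) incubated with CPCD 0.5–100 μM in 1× PBS for 8 h at 37 °C. ThioGlo IV (10 μM) added to diluted aliquots; unreacted GSH quantified by fluorescence, excitation 400 nm, emission 465 nm.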

[9] = tested on: HL-60; experiment: Induction of DNA damage in human HL60 cells assessed as increase in DNA strand breaks at 0.5 to 5 uM after 1 hr by SYBR green dye based comet assay; format: functional, cell-based
Outline: (§3)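 HL-60 cells (100 000 cells/mL), ±BSO 50 μM for 40 h, moved into HEPES/glucose/salt buffer pH 7.4. Treated 1 h at 37 °C with CPCD 0.5–5 μM or 0.2% DMSO. Cells embedded in low-melt agarose, lysed, held at pH 13, then electrophoresed 30 min at 21 V/cm. SYBR Gold staining; Olive tail moment scored from ≥100 cells. Mean ± SEM of 5 runs.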

[10] = tested on: HL-60; experiment: Induction of DNA damage in human HL60 cells assessed as increase in DNA strand breaks at 2 to 5 uM after 1 hr in presence of GSH synthesis inhibitor buthionine sulfoximine by SYBR green dye based comet assay; format: functional, cell-based; outline: as §3
[11] = tested on: HL-60; experiment: Induction of reactive oxygen species generation in human HL60 cells at 1 to 5 uM measured at 2 mins interval for 1 hr by DCFH-DA staining-based fluorescence assay; format: functional, cell-based
Outline: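 HL-60 cells (1 × 10^6/mL) loaded with DCFH-DA 2 μM in HEPES buffer for 30 min at 37 °C, washed, then treated with vehicle, CPCD 1–5 μM or H2O2 25 μM. Fluorescence read every 2 min up to 1 h, in triplicate wells. Rate expressed as fluorescence units per min.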

[12] = Drug level in DMSO-d6 treated with capsicodendrin at 2 mg measured after 1 hr by 1H-NMR spectra analysis; format: physicochemical

CC(=O)O[C@@H]1C=C([C@H]2O[C@@H]3OC(O)C4=C[C@@H](OC(C)=O)[C@H]5C(C)(C)CCC[C@]5(C)[C@]43O2)[C@](O)(C=O)[C@@]2(C)CCCC(C)(C)[C@H]12 (some centres not stated)
growth inhibition (GI) [1]: Active | Activity [2]: Active | Activity [3]: Active | IC50 [4]: 70 to 90 nM | IC50 [5]: 200 to 270 nM | IC50 [6]: 180 to 210 nM | IC50 [7]: 360 to 480 nM | Kd [8]: 7200 nM | Activity [9]: Active | Activity [10]: Active | Activity [11]: inactive

CC(=O)O[C@@H]1C=C(C=O)[C@](O)(C=O)[C@@]2(C)CCCC(C)(C)[C@H]12 [CINNAMODIAL]
Drug metabolism [12]: Metabolite_Detected
